Measurements: publication PMC11797553 (Science Advances, 2025)
Ends that are not written are not given here.

Assays:
rat erythrocytes = assay: Hemolysis assay; assay type: cell-based, Sprague-Dawley rats; settings: for concentration inducing hemolysis relative to MICs: hemolytic concentration / MIC
Outline: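 Sprague-Dawley rat blood was drawn from the abdominal aorta into heparin. RBCs were centrifuged, washed and made up as a 10% suspension in saline. Peptides, twofold-diluted in saline, were incubated with the RBCs at 37°C for 1 h, then spun 10 min, and supernatant A540 was read. Controls were saline (0%) and 1% Triton X-100 (100%). Hemolysis % = (Am − An)/(Ap − An) × 100.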

mammalian cells = assay: Cytotoxicity assay; assay type: cell-based, human; settings: for cytotoxicity: in words, MTT, HaCaTs and HUVECs, 24 h; for concentration inducing cytotoxicity relative to MICs: cytotoxic concentration / MIC
Outline: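 HUVECs and HaCaTs in log phase were trypsinised, adjusted to 5 × 10^4 cells/ml, seeded and left to adhere overnight. Cells were exposed to a range of peptide concentrations (peptides in sterile water) for 24 h at 37°C, 5% CO2, with untreated wells as controls. MTT (5 mg/ml stock) was added for 4 h, the supernatant was removed, formazan was dissolved in DMSO, and A490 was read.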

[1] = system: six strains of pathogenic fungi and five strains of pathogenic bacteria; assay: MIC determination, whole panel of fungi and bacteria; assay type: cell-based; settings: in words
A. baumannii GD003 = assay: Drug resistance development, serial passage; assay type: cell-based, Acinetobacter baumannii; settings: A. baumannii GD003, serial passage at sub-MIC for 30 days, 96-well plates
Outline: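 A. baumannii GD003 was activated in liquid culture and grown 12 h. It was diluted to 5 × 10^5 cells/ml in MHB and tested by broth microdilution in 96-well plates (37°C, 24 h; MIC = lowest concentration with no visible growth). Cells from the half-MIC well were carried into the next round and the MIC was re-measured, repeating over 30 days.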

A. baumannii = assay: Murine lung infection; assay type: in vivo, BALB/c mice; settings: 40 mg/kg intravenously for three consecutive days

Row | Sequence | hemolytic activity (rat erythrocytes; in words, 10% rat RBC, 37°C, 1 h (Fig. 3A)) | cytotoxicity (mammalian cells) | antimicrobial activity [1] | concentration with hemolytic activity (rat erythrocytes; 10% rat RBC, 37°C, 1 h) [µM] | concentration inducing hemolysis relative to MICs (rat erythrocytes) | concentration inducing cytotoxicity relative to MICs (mammalian cells) | MIC after 30 passages of induced resistance (A. baumannii GD003) [µM] | H&E staining of off-target tissues (heart, liver, kidney) (A. baumannii)
1 | GIWDMIRKVRTVIRKAKQIKTFINGKGVQ [AMP-11] | potent hemolytic activity | moderate cytotoxicity | – | – | – | – | – | –
2 | VTFVRLAGVASAVKTKAG [peptide 26] | – | – | lacks antimicrobial activity | – | – | – | – | –
3 | WFHFFQRGSYNGI [AMP-29] | – | low cytotoxicity | – | 50 | 4 fold | > 32 fold | – | –
4 | WLGSKIKAAKMKVGMWGAVGLRHN [AMP-24] | – | low cytotoxicity | – | – | at least 32 fold | at least 32 fold | 12.5 | no obvious immune cell infiltrations were observed
